A selection: hits, their analogues and other compounds. The true share with any hit is near 1.9%.
FN deposit inh: inhibitors of fibronectin matrix deposition, primary screen, AH1F cells, Alexa488-fibronectin fluorescence, plate reader. AH1F fibroblasts, overnight. inhibition, % at 12.6 µM. actives 0.086% (n = 350,000);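 active = mean inhibition across replicates of 30% or more, regardless of how many single replicates reach that level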;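 note: positive control wells lacked labelled fibronectin entirely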
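Assay system: AH1F fibroblasts assembling fluorescent fibronectin matrix; Amount: 10000 AH1F cells per well; Buffer or medium: DMEM, 2% serum; Probe or stimulus: Alexa488-fibronectin, 24 nM final in well; Doses: single compound dose, delivered by pin transfer; Incubation: 1 h adhesion, overnight exposure; Measured by: fluorescence 485/525 nm; Read-out: fibronectin deposition inhibition.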
Cneo AK release: Cryptococcus neoformans cell lysis inducers, primary screen, AK release luminescence, single concentration; C. neoformans lysis, adenylate kinase release luminescence, 4 h; normalised: neutral wells 0, clomiphene wells 100; lysis activity, % at 15 µM; actives 0.2% (n = 360,000); AID 651654, 2012;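 active = mean lysis activity across replicates of at least 80%, whatever share of replicates individually reach that level; inactive = mean lysis activity below 80%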
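Assay system: Cryptococcus neoformans yeast cells / Dosing: single-point compound dose / Timing: 4 h at 37 °C static, read 1 h later / Measured by: luminescence of released adenylate kinase using an AK detection reagent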
PGC1a acetyl inh: inhibitors of PGC1a acetylation signal, primary screen, cell-based, U2OS, AlphaScreen, inhibitor mode. AlphaScreen anti-acetyl-lysine; with virally co-expressed GCN5 acetyltransferase. inhibition, % at 15.6 µM. actives 0.17% (n = 350,000). AID 651687, 2012;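 active = every replicate shows inhibition of at least 40%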;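 note: 0% = neutral control wells and 100% = positive control wells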
F508del corr: F508del CFTR correction, initial screen, CFBE line, single point; CFBE cells, YFP halide quenching; stimulated with forskolin plus potentiator P3; % fluorescence drop versus neutral controls; actives 0.36% (n = 350,000); activity (quench increase), % at 7.58 µM;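 active = mean added fluorescence quench of at least 8% versus neutral control, with both replicates also reaching 8%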;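 note: cells transiently co-express mutant CFTR-F508del with the halide-sensitive YFP; corrector assay measuring rescue of mutant channel to the surface after 24 h compound exposure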
XiGFP reactiv: activators of inactive X chromosome reactivation, primary screen, imaging, XiGFP fibroblasts, GFP high-content imaging, set 2; XiGFP mouse fibroblasts, % GFP-positive cells imaging, 3 d; cells co-treated with 5-aza-dC sensitizer; scaled so ellipticine positive control = 100%; activation, % at 7.58 µM; actives 0.055% (n = 360,000); AID 743238, 2013;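 active = mean normalized replicate activation at least 10% and every replicate at or above 10%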;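 note: 0% = median of on-plate neutral control wells and 100% = ellipticine 6 µM median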
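System: 68-5-11 XiGFP fibroblast line; Timing: 3 days compound exposure; Compound dosing: one concentration, pinned; Benchmarks: positive control ellipticine, 6 µM final; Buffer or medium: DMEM containing 5-aza-dC.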
DENV2 CPE rescue: inhibitors of DENV2 cytopathic effect, primary screen, cell-based, plate reader, single concentration | DENV2-infected cells, cytopathic effect rescue | CPE inhibition, % at 9.99 µM | actives 1.7% (n = 350,000); in the data active = CPE inhibition above about 20%, passing the limit was not always enough; tested in BHK-21 cells;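 note: 0% = median of neutral control wells and 100% = median of positive control wells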
* marks the source's active call; other numbers are inactive results; u = inconclusive; x = no result shown.

SMILES	FN deposit inh	Cneo AK release	PGC1a acetyl inh	F508del corr	XiGFP reactiv	DENV2 CPE rescue
CN(Cc1ccccc1)c1ccc(S(=O)(=O)N2CCOCC2)cn1	x	x	0	x	x	x
Cc1ccc(S(=O)(=O)Nc2ccc3c(c2)C(=O)N([C@@H](C)CO)C[C@@H](C)[C@@H](CN(C)S(=O)(=O)c2cccs2)OCCCC[C@@H](C)O3)cc1	3	-1	-11	2	0	40*
CCC(=O)N1C[C@H](C)[C@H](OC)CN(C)C(=O)c2cc(NC(=O)NC3CCCC3)ccc2OC[C@@H]1C	-8	x	5	-2	0	39*
O=S(=O)(c1ccc(-c2ccccc2)cc1)N1C[C@@H]2N[C@H](C1)C2c1ccc(-c2ccccc2)cc1 (some centres not stated)	-10	x	-4	1	0	1
COc1ccc(NC(=O)Nc2ccc3c(c2)CC(=O)N([C@@H](C)CO)C[C@H](C)[C@H](CN(C)S(=O)(=O)c2ccc(C)cc2)O3)cc1	x	x	x	x	0	x
COc1ccc(C(c2sc3ncnn3c2O)N2CCN(c3ccccc3F)CC2)cc1OC (configuration not stated)	-2	-14	-2	1	0	-2
COc1cccc(-c2ccc(C3[C@@H]4CN(S(=O)(=O)c5ccccc5C)C[C@H]3N4)cc2)c1 (some centres not stated)	2	x	-3	-2	0	1
COc1ccc2c3c([nH]c2c1)[C@@H](CO)N(C(=O)NC(C)C)CC31CCN(C(=O)NC2CCCC2)CC1	x	x	0	3	0	-1
C/C=C/c1cnc2c(c1)C(=O)N([C@@H](C)CO)C[C@@H](C)[C@@H](CN(C)C(=O)C1CCCCC1)O2	x	105*	2	2	-1	8
Cc1c(N(C)C)c(=O)n(-c2ccccc2)n1C	x	3	-30	0	x	51*
C[C@H](CO)N1C[C@H](C)[C@H](CN(C)C(=O)Nc2ccccc2)Oc2ncc(Br)cc2C1=O	-2	2	9	0	0	-8
CCC(=O)Nc1ccc2c(c1)C(=O)N(C)[C@@H]1CC[C@@H](CC(=O)NC3Cc4ccccc4C3)O[C@@H]1CO2	-8	5	-1	-2	0	30*
COC(=O)C[C@H](NC(=O)Cn1cc(C)c(=O)[nH]c1=O)C(=O)OC	17	-6	x	3	0	-19
O=C(C[C@@H]1C=C[C@H](NC(=O)CCN2CCCCC2)[C@H](CO)O1)Nc1ccccc1	x	x	1	-1	0	2
O=C(Cc1ccncc1)NCC[C@H]1CC[C@H](NC(=O)Nc2ccc(Cl)cc2)[C@H](CO)O1	x	10	5	-1	3	0
O=C(C[C@@H]1CC[C@H](NC(=O)CC2CC2)[C@@H](CO)O1)NCc1ccc(-c2ccccc2)cc1	5	4	-7	4	0	-2
C/C=C/c1ccc([C@H]2[C@@H](CNS(C)(=O)=O)N(CC3CCCC3)[C@H]2CO)cc1	3	2	-11	1	0	51*
C[C@H]1CCCCO[C@H](CN(C)S(=O)(=O)c2cccs2)[C@@H](C)CN([C@@H](C)CO)C(=O)c2cc(NS(=O)(=O)c3ccc(Cl)cc3)ccc2O1	-12	-3	-4	2	0	-12
O=S(=O)(CS(=O)(=O)Oc1ccccc1)Oc1ccccc1	-4	x	4	-1	0	23*
Cc1noc(C)c1S(=O)(=O)Nc1ccc2c(c1)C(=O)N([C@H](C)CO)C[C@@H](C)[C@H](CN(C)S(=O)(=O)c1ccccc1)OCCCC[C@@H](C)O2	0	-3	-34	-1	0	-10
COc1ccc(NC(=O)Nc2ccc3c(c2)C(=O)N([C@H](C)CO)C[C@@H](C)[C@@H](CN(C)C(=O)Nc2ccc4c(c2)OCO4)OCCCC[C@@H](C)O3)cc1	x	0	2	-2	0	-5
COc1ccc(NC(=O)Nc2ccc3c(c2)C(=O)N([C@H](C)CO)C[C@@H](C)[C@H](CN(C)S(=O)(=O)c2ccc(Cl)cc2)OCCCC[C@@H](C)O3)cc1	-11	87*	-16	-2	0	u
COC(=O)c1c(NC(=O)C(C)(C)C)sc2c1C(C(=O)OC)CC2 (configuration not stated)	2	1	-1	x	x	x
C[C@@H]1CN([C@@H](C)CO)C(=O)c2cc(NC(=O)NC3CCCCC3)ccc2O[C@@H](C)CCCCO[C@H]1CN(C)Cc1ccc2c(c1)OCO2	x	-2	-2	-4	0	45*
N#C[C@@H]1[C@@H](c2ccccc2C2=CCCC2)[C@H](CO)N1C(=O)Cc1ccncc1	4	x	2	2	0	29*
SMILES	FN deposit inh	Cneo AK release	PGC1a acetyl inh	F508del corr	XiGFP reactiv	DENV2 CPE rescue
COc1cc2c3nnc(-c4ccc(F)cc4)c-3cn(Cc3cccc(C)c3)c2cc1OC	-11	-1	-5	-1	82*	5
COc1ccc(-c2ccc([C@H]3[C@H](CO)N4CCCCN(C(=O)NC(C)C)C[C@@H]34)cc2)cc1	x	0	-6	0	0	40*
C[C@@H]1CN([C@H](C)CO)C(=O)c2cc(NC(=O)NC3CCCCC3)ccc2O[C@@H](C)CCCCO[C@H]1CN(C)Cc1ccc2c(c1)OCO2	x	-7	-2	-1	0	63*
C/C=C/c1cnc2c(c1)C(=O)N([C@@H](C)CO)C[C@@H](C)[C@H](CN(C)S(=O)(=O)c1cn(C)cn1)O2	x	-3	4	1	-1	2
O=C(C1CCCCC1)N1CC2(C1)[C@@H](c1ccccc1)[C@@H](CO)N2Cc1nccs1	0	x	x	3	0	28*
COCC(=O)Nc1ccc2c(c1)[C@H]1C[C@H](CC(=O)OC)O[C@H](CO)[C@H]1O2	-9	5	7	0	0	0
CC1(C)OC2CCN3C(C(O)COS3(=O)=O)C2O1 (configuration not stated)	-7	-2	13	3	0	131*
C[C@H](CO)N1C[C@H](C)[C@@H](CN(C)C(=O)c2ccncc2)OCCCC[C@H](C)Oc2ccc(NS(=O)(=O)c3ccc(F)cc3)cc2C1=O	-3	-1	16	1	0	4
CCC(=O)Nc1ccc2c(c1)C(=O)N(C)[C@@H]1CC[C@H](CC(=O)O)O[C@H]1CO2	-13	-2	7	-4	0	24*
CN(C)C(=O)C[C@@H]1CC[C@@H]2[C@H](COc3ccc(NC(=O)C4CCCCC4)cc3C(=O)N2C)O1	18	x	0	0	0	28*
CCN(CC)S(=O)(=O)c1ccc2c(c1)nc(CCC(=O)OCC(=O)Nc1cc(OC)cc(OC)c1)n2C	-4	x	x	0	0	-10
C[C@@H]1CN([C@H](C)CO)C(=O)c2cc(NC(=O)CCC(F)(F)F)ccc2O[C@@H](C)CCCCO[C@@H]1CN(C)C(=O)C1CCCCC1	x	46	-2	3	0	88*

Source: PubChem
